Test results as given in ChEMBL document CHEMBL1128507, “Design and synthesis of potent retinoid X receptor selective ligands that induce apoptosis in leukemia cells” (J Med Chem, 1995).
pEC50, pKd: −log10 of the molar value.

Experiments:
[1] = target: T1, Retinoic acid receptor RXR-gamma (Mus musculus, UniProt P28705); assay: Ability to activate gene expression at Retinoic acid receptor RXR-gamma was evaluated in a cotransfection assay.
T1 sequence (P28705 whole entry): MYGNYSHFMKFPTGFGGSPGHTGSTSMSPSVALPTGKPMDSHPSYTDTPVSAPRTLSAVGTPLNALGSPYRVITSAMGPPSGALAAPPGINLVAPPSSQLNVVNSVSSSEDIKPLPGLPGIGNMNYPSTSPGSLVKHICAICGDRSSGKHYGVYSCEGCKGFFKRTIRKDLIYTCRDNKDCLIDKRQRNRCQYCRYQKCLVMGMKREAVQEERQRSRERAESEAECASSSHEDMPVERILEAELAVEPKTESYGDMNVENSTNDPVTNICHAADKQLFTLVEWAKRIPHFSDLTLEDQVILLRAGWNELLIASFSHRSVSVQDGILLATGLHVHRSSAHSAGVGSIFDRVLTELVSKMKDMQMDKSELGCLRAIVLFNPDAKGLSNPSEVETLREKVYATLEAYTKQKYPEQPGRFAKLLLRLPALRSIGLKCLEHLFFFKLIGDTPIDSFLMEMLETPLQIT
In short: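 CV-1 cells cotransfected with the RXR-gamma receptor, using an automated 96-well format. Values are either one experiment in triplicate or the mean ± SEM of at least two experiments, each in triplicate.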

[2] = target: T2, Retinoic acid receptor RXR-beta (Mus musculus, UniProt P28704); assay: Binding affinity to Retinoic acid receptor RXR-beta was determined in a competitive binding assay.
T2 sequence (P28704 whole entry): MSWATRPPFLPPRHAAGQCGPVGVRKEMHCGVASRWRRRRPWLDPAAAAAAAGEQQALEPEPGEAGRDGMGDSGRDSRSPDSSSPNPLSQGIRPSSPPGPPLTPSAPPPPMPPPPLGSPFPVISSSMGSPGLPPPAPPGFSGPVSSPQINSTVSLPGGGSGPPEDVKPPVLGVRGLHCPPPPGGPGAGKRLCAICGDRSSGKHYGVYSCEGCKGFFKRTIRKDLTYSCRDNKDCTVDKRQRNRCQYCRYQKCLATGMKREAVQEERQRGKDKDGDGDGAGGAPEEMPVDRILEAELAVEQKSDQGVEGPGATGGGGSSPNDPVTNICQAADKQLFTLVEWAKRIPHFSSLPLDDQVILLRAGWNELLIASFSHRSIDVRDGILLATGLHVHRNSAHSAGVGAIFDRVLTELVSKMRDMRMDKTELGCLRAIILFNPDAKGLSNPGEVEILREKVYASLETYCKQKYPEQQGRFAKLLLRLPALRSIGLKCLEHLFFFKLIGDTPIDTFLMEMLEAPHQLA

[3] = target: T3, Retinoic acid receptor RXR-alpha (Homo sapiens, UniProt P19793); assay: Ability to bind directly to Retinoic acid receptor RXR-alpha was evaluated in a competitive binding assay.
T3 sequence (P19793 whole entry): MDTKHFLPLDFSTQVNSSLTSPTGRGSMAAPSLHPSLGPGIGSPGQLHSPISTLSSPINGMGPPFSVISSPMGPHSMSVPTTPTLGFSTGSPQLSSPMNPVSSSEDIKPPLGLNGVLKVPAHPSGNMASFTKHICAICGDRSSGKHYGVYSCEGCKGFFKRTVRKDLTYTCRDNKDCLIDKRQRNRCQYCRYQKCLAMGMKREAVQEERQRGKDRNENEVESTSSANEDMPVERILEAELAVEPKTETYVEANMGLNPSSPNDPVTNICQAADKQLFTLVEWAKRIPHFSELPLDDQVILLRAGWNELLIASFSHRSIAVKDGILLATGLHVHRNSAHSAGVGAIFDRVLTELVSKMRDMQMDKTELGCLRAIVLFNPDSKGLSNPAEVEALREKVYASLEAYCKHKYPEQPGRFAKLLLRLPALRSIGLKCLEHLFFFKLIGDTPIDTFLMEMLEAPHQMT

[4] = target: T1, Retinoic acid receptor RXR-gamma; assay: Binding affinity to Retinoic acid receptor RXR-gamma was evaluated in a competitive binding assay.
In short: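 Receptor from baculovirus. Competition binding used [3H]-9-cis-RA as the radioligand for RXRs. Kd was calculated with the Cheng-Prussof equation. Values are mean ± SEM of about three experiments, or a single experiment in triplicate.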

[5] = target: T3, Retinoic acid receptor RXR-alpha; assay: Ability to activate gene expression at Retinoic acid receptor RXR-alpha was evaluated in a cotransfection assay.
[6] = target: T2, Retinoic acid receptor RXR-beta; assay: Ability to activate gene expression at Retinoic acid receptor RXR-beta was evaluated in a cotransfection assay.

Row | Compound | pEC50 [1] | pKd [2] | pKd [3] | pKd [4] | pEC50 [5] | pEC50 [6]
1 | C=C(c1ccc(C(=O)O)cc1)c1cc2c(cc1C)C(C)(C)C(C)C2(C)C (configuration not stated) | 6.30 | 6.54 | 6.75 | 6.55 | 6.52 | 6.55
2 | C=C(c1ccc(C(=O)O)cc1)c1cc2c(cc1C)C(C)(C)CCC2 | 6.22 | 6.07 | 5.94 | 5.76 | 5.92 | 6.11
3 | Cc1cc2c(cc1C(C)c1ccc(C(=O)O)cc1)C(C)(C)CCC2(C)C (configuration not stated) | 6.47 | 6.82 | 6.96 | 6.70 | 6.33 | 6.51
4 | C=C(c1ccc(C(=O)O)cc1)c1cc2c(cc1C)CCCC2(C)C | 5.59 | < 6.00 | < 6.00 | < 6.00 | 5.62 | 5.62
5 | Cc1cc2c(cc1C(C)(C)c1ccc(C(=O)O)cc1)C(C)(C)CCC2(C)C | 6.19 | < 6.00 | < 6.00 | < 6.00 | 6.19 | 5.72
6 | Cc1cc2c(cc1Cc1ccc(C(=O)O)cc1)C(C)(C)CCC2(C)C | 6.36 | < 6.00 | < 6.00 | < 6.00 | 6.34 | 5.92
7 | Cc1cc2c(cc1C(=O)c1ccccc1C(=O)O)C(C)(C)CCC2(C)C | < 5.00 | < 6.00 | < 6.00 | < 6.00 | < 5.00 | < 5.00
8 | CC(C)=C(c1ccc(C(=O)O)cc1)c1cc2c(cc1C)C(C)(C)CCC2(C)C | 6.62 | 6.80 | 7.30 | 6.82 | 6.52 | 6.89
9 | Cc1cc2c(cc1C1(c3ccc(C(=O)O)cc3)CC1)C(C)(C)CCC2(C)C | 7.77 | 7.15 | 7.34 | 7.60 | 7.59 | 7.66
10 | Cc1cc2c(cc1Oc1ccc(C(=O)O)cc1)C(C)(C)CCC2(C)C | 6.37 | 6.11 | 6.28 | 6.35 | 6.00 | 5.72
11 | Cc1cc2c(cc1C1(c3ccc(C(=O)O)cc3)CO1)C(C)(C)CCC2(C)C (configuration not stated) | 7.33 | 6.72 | 6.17 | 6.26 | 7.29 | 7.17
12 | Cc1cc2c(cc1C(=O)c1cccc(C(=O)O)c1)C(C)(C)CCC2(C)C | < 5.00 | < 6.00 | < 6.00 | < 6.00 | < 5.00 | < 5.00
